ChEMBL document CHEMBL1129965, “GRID/GOLPE 3D quantitative structure-activity relationship study on a set of benzamides and naphthamides, with affinity for the dopamine D3 receptor subtype” (J Med Chem, 1997)

Molecular target: D(3) dopamine receptor (Homo sapiens, UniProt P35462)
Experiment: Competitive inhibition of [3H]spiperone binding to the human dopamine receptor D3 expressed in CHO cells, expressed as 10log Ki
Assay type: cell-based
How it was run: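 Displacement of [3H]spiperone from human dopamine D3 receptors expressed in CHO K1 cells. Four to six test concentrations, each run in triplicate. IC50 from nonlinear regression, converted to Ki (nM) by Cheng–Prusoff, then reported as 10log Ki.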

Chain of D(3) dopamine receptor (P35462 whole entry): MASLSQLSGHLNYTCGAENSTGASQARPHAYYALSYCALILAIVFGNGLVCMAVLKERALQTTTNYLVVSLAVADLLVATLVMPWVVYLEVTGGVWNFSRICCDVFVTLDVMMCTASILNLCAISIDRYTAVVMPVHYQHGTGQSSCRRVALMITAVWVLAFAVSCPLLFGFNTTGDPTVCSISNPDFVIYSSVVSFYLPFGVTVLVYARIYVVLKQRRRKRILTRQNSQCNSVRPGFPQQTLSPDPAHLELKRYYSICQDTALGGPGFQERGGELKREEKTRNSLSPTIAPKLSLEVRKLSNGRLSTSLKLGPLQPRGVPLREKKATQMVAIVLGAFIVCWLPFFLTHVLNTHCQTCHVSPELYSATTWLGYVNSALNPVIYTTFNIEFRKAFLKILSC

Ki [nM]	Compound
200	COc1c(C(=O)NCCN2CCN(c3ccc(F)cc3F)CC2)cc(Br)c2ccccc12
50.1	COc1c(C(=O)NCCN2CCN(c3ccccc3C#N)CC2)cc(Br)c2ccccc12
316	COc1c(C(=O)NCCN2CCN(c3cccc(C)c3)CC2)cc(Br)c2ccccc12
100	COc1c(C(=O)NCCN2CCN(c3ccc(Cl)cc3Cl)CC2)cc(Br)c2ccccc12
126	CCOc1c(C(=O)NCCN2CCN(c3cccc(C(F)(F)F)c3)CC2)cc(Br)c2ccccc12
25.1	COc1c(C(=O)NCCN2CCN(c3ccccc3)CC2)cc(Br)c2ccccc12
63.1	COc1c(C(=O)NCCN2CCN(c3ccccc3C)CC2)cc(Br)c2ccccc12
50.1	COc1c(C(=O)NCCN2CCN(c3cccc(Cl)c3C)CC2)cc(Br)c2ccccc12
79.4	COc1ccccc1N1CCN(CCNC(=O)c2cc(Br)c3ccccc3c2OC)CC1
251	COc1c(C(=O)NCCN2CCN(c3ccc(C)cc3)CC2)cc(Br)c2ccccc12
251	COc1c(C(=O)NCCN2CCN(c3cccc(C(F)(F)F)c3)CC2)cc(Br)c2ccccc12
39.8	COc1c(C(=O)NCCN2CCN(c3ccccc3Cl)CC2)cc(Br)c2ccccc12
200	COc1c(C(=O)NCCN2CCN(c3ccc(Cl)c(Cl)c3)CC2)cc(Br)c2ccccc12
79.4	COc1c(C(=O)NCCN2CCN(c3ccccn3)CC2)cc(Br)c2ccccc12

Further lines, the compound ahead of its results:

Compound	Ki [nM]
CCc1cc(Cl)c(O)c(C(=O)NCCN2CCN(c3ccccc3)CC2)c1OC	1580
COc1ccc(Br)c(O)c1C(=O)NCCN1CCN(c2ccccc2)CC1	398
COc1c(C(=O)NCCN2CCN(c3ccccc3)CC2)cc2ccccc2c1Br	316
CCOc1c(C(=O)NCCN2CCN(c3ccccc3)CC2)cc(Br)c2ccccc12	251
CCOc1c(C(=O)NCCN2CCN(c3ccccc3OC)CC2)cc(Br)c2ccccc12	79.4
CCOc1c(C(=O)NCCN2CCN(c3ccccn3)CC2)cc(Br)c2ccccc12	79.4
COc1c(C(=O)NCCN2CC=C(c3ccccc3)CC2)cc(Br)c2ccccc12	20
COc1c(C(=O)NCCN2CCN(c3cccc(Cl)c3Cl)CC2)cc(Cl)c2ccccc12	39.8
COc1ccc(Br)cc1C(=O)NCCN1CCN(c2ccccc2)CC1	316
COc1c(Cl)cc(Cl)c(O)c1C(=O)NCCN1CCN(c2ccccc2)CC1	1000
COc1c(Cl)cc(Cl)c(O)c1C(=O)NCCN1CCN(c2cccc(Cl)c2Cl)CC1	501
COc1c(C(=O)NCCN2CCN(c3ccc4ccccc4n3)CC2)cc(Br)c2ccccc12	251
COc1c(C(=O)NCCN2CCN(c3ccccc3)CC2)cc(Cl)c2ccccc12	50.1
COc1c(C(=O)NCCN2CCC(c3ccccc3)CC2)cc(Br)c2ccccc12	79.4

Molecular target: not listed separately
Experiment: Competitive inhibition of [3H]spiperone binding to the human dopamine receptor D3 expressed in CHO cells, expressed as 10log Ki

Log Ki(nM)	Compound
1.6	COc1c(C(=O)NCCN2CCN(c3cccc(Cl)c3)CC2)cc(Br)c2ccccc12
